Data set [1] deals with Human immunodeficiency virus 1. The experiment in a line: Antiviral activity against HIV-1 infected in human CEM-TART cells assessed as protection against virus-induced cytopathicity after 96 hrs by MTT assay. The format is functional, organism-based. In a few lines: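 1A2 subclone of CEM-TART (more lysis-sensitive) in RPMI 1640/20% FBS; compound in DMSO (1% vol) added 2 h after HIV infection; 96 h at 37 °C, 5% CO2; viability by MTT (3–4 h), formazan dissolved in DMSO/0.1% SDS, A570. Triplicates per plate; EC50 = concentration giving 50% of protection by 5 μM AZT, data from ≥3 experiments combined.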

Data set [2] in a line: Cytotoxicity against human CEM-TART cells assessed as cell viability at 100 uM after 72 hrs by MTT assay. Type of data set: cell-based. The method, boiled down:
(§1)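 20,000 CEM-TART cells with compound (DMSO, 0.5% final) in RPMI/20% FBS with antibiotic; 72 h at 37 °C, 5% CO2; MTT (5 mg/mL in PBS) added, formazan dissolved in DMSO/0.1% SDS and read on plate reader; triplicate or quadruplicate. Highest concentration tested 100 μM.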
A general note: Tetrazolium dyes change colour on reduction, which living cells bring about.

Data set [3] in a line: Therapeutic index, ratio of LC50 for human CEM-TART cells to EC50 for HIV-1 infected in human CEM-TART cells. The format is cell-based. The following applies: read-out: TI.
The nature of data set [4]: Cytotoxicity against human CEM-TART cells assessed as cell viability after 72 hrs by MTT assay. The format is cell-based. To be noted: read-out: LC50. The method, boiled down:
as §1

Data set [5] relates to Human immunodeficiency virus 1. The experiment in a line: Antiviral activity against HIV1 infected in human CEM-TART cells assessed as inhibition of viral p24 antigen production at 0.95 uM after 48 hrs by FACS analysis. Type of data set: functional. The following applies: Human immunodeficiency virus 1, CEM-TART. In a few lines:
(§2)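 HIV-infected CEM-TART cells, 48 h. Cells washed in PBS and blocked with murine myeloma IgG (1:100, 30 min, 4 °C). Then fixed in PBS/1% paraformaldehyde/0.05% Triton X100 and stained with AG3.0 mouse anti-P24 (1:50). FITC goat anti-mouse secondary, 30 min at 4 °C each step. Intracellular P24 read by flow cytometry. AZT 5 or 0.5 μg/mL controls.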
In general terms: In flow cytometry, cells or beads pass a laser one at a time.

Data set [6] concerns Human immunodeficiency virus 1. The experiment in a line: Antiviral activity against HIV1 infected in human CEM-TART cells assessed as inhibition of viral p24 antigen production at 1.7 uM after 48 hrs by FACS analysis. The following applies: Human immunodeficiency virus 1, CEM-TART. The format is functional. In a few lines:
as §2

[7] abbreviates: Human immunodeficiency virus 1, CEM-TART, 96 h, read-out: EC50.

The text below walks through data of ChEMBL document CHEMBL3102691, “4-Quinolone alkaloids from Melochia odorata” (J Nat Prod, 2014).

For `Cc1[nH]c2ccc3c(c2c(=O)c1O[C@@H]1O[C@H](CO)[C@@H](O)[C@H](O)[C@H]1O)[C@@H]1CC[C@H](O)[C@@]3(c2ccccc2)O1`, in data set [1] (cem-tart), the EC50 entry is listed as “Not Active”. In addition, the Activity entry in data set [2] is recorded as “Non-toxic”.

`COc1c(C)[nH]c2ccc3c(c2c1=O)[C@@H]1CCC[C@@]3(c2ccccc2)O1`: in data set [3], the selectivity ratio was 13. Besides, in data set [1] (setting [7]), the half-maximal effective concentration (EC50) amounted to 0.84 µM. Also, the CC50 at 72 h in data set [4] amounted to 11 µM. The inhibition at 0.95 µM in data set [5] is above 50%.

Take `Cc1cn([C@H]2C[C@H](N=[N+]=[N-])[C@@H](CO)O2)c(=O)[nH]c1=O` [ZIDOVUDINE]: the EC50 in data set [1] (setting [7]) came to 1.3 µM. Moreover, the CC50 at 72 h in data set [4] amounted to 89.5 µM.

For `COc1ccccc1[C@@]1(O)c2ccc3[nH]c(C)c(OC)c(=O)c3c2[C@@H]2CC[C@H]1O2`, the selectivity ratio in data set [3] is 2. Moreover, the EC50 in data set [1] (setting [7]) came to 56.2 µM. In addition, in data set [6], the inhibition at 1.7 µM was above 50%. Further, in data set [4], the CC50 at 72 h was 102 µM.

Broadly, the EC50 is the concentration that produces a half-maximal response. Usually inhibition stands for the relative decrease from the control value, in per cent.
